From PubChem BioAssay
Sampled rows, rich in hits. Any-hit rate of the full collection: about 3.1%.
UBC13 polyUb: UBC13 polyubiquitin chain formation inhibitors, primary screen, biochemical, TR-FRET, uHTS; Ubiquitin-conjugating enzyme E2 N (Homo sapiens), P61088; inhibition, % at 20 µM; actives 0.47% (n = 330,000); AID 485273, 2010; in the data active = inhibition above about 45%, passing the limit was not always enough
SENP8 block-1: SENP8 protease inhibitors, primary screen, biochemical, luminescence; inhibition, % at 10 µM; Sentrin-specific protease 8 (Homo sapiens), Q96LD8; purified SENP8, Z-RLRGG-aminoluciferin cleavage; actives 1.2% (n = 330,000); in the data active = inhibition above about 50%
SENP7 inh: SENP7 protease inhibitors, primary screen, biochemical, luminescence, uHTS. Sentrin-specific protease 7 (Homo sapiens), Q9BQF6. recombinant SENP7, Z-RLRGG-aminoluciferin luminescence, 40 min. inhibition, % at 5 µM. actives 1.5% (n = 330,000);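 active = inhibition above about 50% at the single test dose, limit read from the data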;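 note: plate controls were DMSO with enzyme for no effect and no enzyme buffer wells for full effect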
Apaf1 inhib: inhibitors of human Apaf-1 apoptosome, primary screen, biochemical, DEVD-Rh110 fluorescence, uHTS | actives 0.71% (n = 330,000) | inhibition, % at 20 µM | AID 489030, 2010 | reconstituted apoptosome caspase-3 activity; active = inhibition of at least 40% at 20 µM;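 note: plate controls were DMSO wells for no effect and DEVD-CHO caspase inhibitor wells for full effect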
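Material: reconstituted apoptosome with Apaf-1, cytochrome c, caspase-9, procaspase-3, dATP; medium: pH 7.5 Hepes buffer with CHAPS, BSA, DTT; also added: cytochrome c and DEVD-Rh110 substrate; timing: 30 min plus 50 min, RT; signal: Rh110 fluorescence intensity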
SENP6 inh: SENP6 protease inhibitors, primary screen, biochemical, luminescence, uHTS; Recombinant SENP6 catalytic domain, aminoluciferin luminescence; Sentrin-specific protease 6 (Homo sapiens), Q9GZR1; actives 1.8% (n = 330,000); AID 2599, 2010; inhibition, % at 10 µM;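 active = inhibition above about 50% at the single tested dose, limit read from the data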;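 note: plate controls were DMSO wells with enzyme for no effect and DMSO wells lacking enzyme for full effect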
SENP8 block-2: human SENP8 protease inhibitors, primary screen, biochemical, fluorescence, Nedd8 protein substrate, uHTS; recombinant SENP8; inhibition, % at 20 µM; actives 0.64% (n = 360,000); AID 602440, 2012; in the data active = inhibition mostly above about 40%, no sharp cut-off; inactive = mostly below about 27%
SENP8 confirm: SENP8 protease inhibitors, retest, confirmation, biochemical, luminescence, single concentration; shares compounds with SENP7 inh; Recombinant SENP8, Z-RLRGG-aminoluciferin luminescence, 60 min; inhibition, % at 12.5 µM; actives 40% (n = 6,200);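 active = mean inhibition across replicates above about 50%, limit read from the data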
SENP6 conf: SENP6 protease inhibitors, confirmation, biochemical, luminescence, single concentration; shares compounds with SENP7 inh; recombinant SENP6, Z-RLRGG-aminoluciferin luminescence; inhibition, % at 12.5 µM; actives 58% (n = 6,200)
SENP7 conf: SENP7 protease inhibitors, retest, confirmation, biochemical, luminescence, single concentration; recombinant SENP7, Z-RLRGG-aminoluciferin luminescence, 40 min; shares compounds with SENP7 inh; AID 488917, 2010; actives 69% (n = 6,200); inhibition, % at 12.5 µM
Casp3 select: caspase-3 protease inhibitors, confirmation, selectivity assay for SENP inhibitor project, biochemical, single concentration; shares compounds with SENP7 inh; purified caspase-3, Z-DEVD-aminoluciferin luminescence, 60 min; inhibition, % at 12.5 µM; actives 60% (n = 6,200); AID 488918, 2010;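 active = mean inhibition above about 50%, limit read from the data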;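 note: plate controls were enzyme with DMSO for no effect and wells without caspase-3 for full effect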
Luc interf: interferes with luciferase luminescence in SENP counter-screen | shares compounds with SENP7 inh | Pre-incubated SENP8/Z-RLRGG-aminoluciferin, luciferase luminescence interference | inhibition, % at 12.5 µM | actives 39% (n = 6,200) | AID 488919;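 active = mean inhibition above about 50% when retested at one dose, limit read from the data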;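 note: plate controls were DMSO wells with completed reaction for no effect and substrate without enzyme for full effect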
Active calls of the source: *.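 Rule for the calls, unless noted: active = mean inhibition above about 50% in the one-dose retest (limit read from the data); inactive = the rest.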

How did Cc1ccc(-c2nnc(Nc3ccccc3)o2)cc1 do in these assays?
UBC13 polyUb: 5; SENP8 block-1: 95*; SENP7 inh: 4; Apaf1 inhib: -2; SENP6 inh: 97*; SENP8 block-2: -90; SENP8 confirm: -2; SENP6 conf: 93*; SENP7 conf: 75*; Casp3 select: 87*; Luc interf: 37

Results for CCCCN1C(=N)N([C@@H](C)CN2CCC[C@H]2CN2C(N)=NC[C@@H]2Cc2ccccc2)C[C@H]1[C@H](C)CC ?
UBC13 polyUb: 19; SENP8 block-1: -4; SENP7 inh: 3; Apaf1 inhib: 21; SENP6 inh: -5; SENP8 block-2: 21

Results for N/C(Cc1ccc(Cl)cc1Cl)=N\OC(=O)c1ccccc1 ?
UBC13 polyUb: 1; SENP8 block-1: -4; SENP7 inh: -2; Apaf1 inhib: -18; SENP6 inh: -5; SENP8 block-2: 10

How did COc1ccc(NC(=O)c2cc3ccccc3oc2=O)cc1 do in these assays?
SENP8 block-2: 28

How did Cc1[nH]n(C(N)=S)c(=O)c1N=Nc1ccc(Br)cc1 do in these assays?
UBC13 polyUb: -4; SENP8 block-1: 92*; SENP7 inh: 82*; Apaf1 inhib: -14; SENP6 inh: 93*; SENP8 block-2: 28; SENP8 confirm: -8; SENP6 conf: 10; SENP7 conf: 20; Casp3 select: 26; Luc interf: -2

Results for O=C(Nc1cc(Cl)ccc1N1CCOCC1)c1ccc2c(c1)OCCO2 ?
UBC13 polyUb: 2; SENP8 block-1: -4; SENP7 inh: -9; Apaf1 inhib: 16; SENP6 inh: -30; SENP8 block-2: 0

What do the screens show for `Cn1cccc1C(=O)C(=O)Nc1ccccc1`?
UBC13 polyUb: -3; SENP8 block-1: 80*; SENP7 inh: 94*; Apaf1 inhib: -19; SENP6 inh: 92*; SENP8 block-2: 24; SENP8 confirm: 89*; SENP6 conf: 90*; SENP7 conf: 100*; Casp3 select: 95*; Luc interf: 88*

What do the screens show for `Nc1ccc(-c2nc3ccc(N)cc3o2)cc1`?
UBC13 polyUb: -10; SENP8 block-1: 47; SENP7 inh: 61*; Apaf1 inhib: -5; SENP6 inh: 68*; SENP8 block-2: -423; SENP8 confirm: 38; SENP6 conf: 45; SENP7 conf: 82*; Casp3 select: 79*; Luc interf: 62*

Results for O=S(=O)(Cc1ccccc1)C(c1ccccc1)S(=O)(=O)Cc1ccccc1 ?
SENP8 block-2: 19

What do the screens show for `COc1ccc(NC(=O)Nc2nnc([C@@H]3C[C@H](O)[C@@H](CO)O3)s2)cc1`?
SENP8 block-2: 13

How did Cc1occc1C(=O)Nc1ccc(OCc2ccccc2)cc1 do in these assays?
UBC13 polyUb: 5; SENP8 block-1: 96*; SENP7 inh: 100*; Apaf1 inhib: 3; SENP6 inh: 98*; SENP8 block-2: -2; SENP8 confirm: 90*; SENP6 conf: 100*; SENP7 conf: 104*; Casp3 select: 99*; Luc interf: 73*

What do the screens show for `Cc1cccc(N=C/C(C(=O)C(F)(F)F)=C(\O)c2ccco2)c1`?
UBC13 polyUb: 2; SENP8 block-1: 28; SENP7 inh: 83*; Apaf1 inhib: 0; SENP6 inh: 77*; SENP8 block-2: -135

What do the screens show for `CC(=Nc1ccc(Br)cc1)c1sc2ccccc2c1O`?
UBC13 polyUb: 7; SENP8 block-1: 61*; SENP7 inh: 73*; Apaf1 inhib: 0; SENP6 inh: 80*; SENP8 block-2: -52; SENP8 confirm: -4; SENP6 conf: 8; SENP7 conf: 5; Casp3 select: 13; Luc interf: 6

What do the screens show for `Cc1ccc(N/C=C/C(=O)c2cccs2)cc1`?
UBC13 polyUb: -1; SENP8 block-1: 94*; SENP7 inh: 93*; Apaf1 inhib: -2; SENP6 inh: 93*; SENP8 block-2: -163; SENP8 confirm: 79*; SENP6 conf: 97*; SENP7 conf: 101*; Casp3 select: 95*; Luc interf: 70*

How did CC(=O)c1ccc2c(c1)C1C=CCC1C(C(=O)O)N2 (stereo not drawn) do in these assays?
UBC13 polyUb: -25; SENP8 block-1: 11; SENP7 inh: 3; Apaf1 inhib: 33; SENP6 inh: 8; SENP8 block-2: 13

Results for Cc1ccc(-c2csc(NC(=O)c3ccccc3F)c2C(=O)O)cc1 ?
UBC13 polyUb: 7; SENP8 block-1: 80*; SENP7 inh: 39; Apaf1 inhib: 9; SENP6 inh: 82*; SENP8 block-2: -20; SENP8 confirm: 8; SENP6 conf: 85*; SENP7 conf: 93*; Casp3 select: 84*; Luc interf: 59*

What do the screens show for `CC(C)=CCCC(C)=CCN1C(=O)CN(C)C1=O`?
SENP8 block-2: 16

Results for O=C(c1ccccc1-c1nc(-c2ccc(F)cc2)no1)N1CCCC1 ?
UBC13 polyUb: 1; SENP8 block-1: 12; SENP7 inh: 0; Apaf1 inhib: 8; SENP6 inh: -6; SENP8 block-2: 13

How did O=C(Nc1ccc2ccccc2c1)OC1CCS(=O)(=O)C1 (stereo not drawn) do in these assays?
SENP8 block-2: 0
